INS-1E GSIS act: GLuc luminescence reporter in INS-1E cells, primary screen for activators of glucose-dependent secretion of insulin | activation, % at 16.6 µM | actives 0.61% (n = 370,000) | INS-1E GLuc reporter insulin secretion, 2-3 h;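 active = lowest replicate activation of at least 40%, so every replicate reaches that level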;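 also: 0% = median of neutral control wells and 100% = median of IBMX positive control wells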
DENV2 CPE rescue: inhibitors of DENV2 cytopathic effect, primary screen, cell-based, plate reader, single concentration. DENV2-infected cells, cytopathic effect rescue. CPE inhibition, % at 9.99 µM. actives 1.7% (n = 350,000); in the data active = CPE inhibition above about 20%, passing the limit was not always enough; tested in BHK-21 cells;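 also: 0% = median of neutral control wells and 100% = median of positive control wells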
F508del corr: F508del CFTR correction, initial screen, CFBE line, single point. AID 720511, 2013. activity (quench increase), % at 7.58 µM. CFBE cells, YFP halide quenching; stimulated with forskolin plus potentiator P3; % fluorescence drop versus neutral controls. actives 0.36% (n = 350,000);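 active = mean added fluorescence quench of at least 8% versus neutral control, with both replicates also reaching 8%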;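 also: cells transiently co-express mutant CFTR-F508del with the halide-sensitive YFP; corrector assay measuring rescue of mutant channel to the surface after 24 h compound exposure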
miR122 inh: miR-122 Renilla sensor signal increase in Huh7, primary screen, miR-122 inhibitor project, cell-based, single point, plate reader. actives 0.3% (n = 340,000). activation (reporter increase), % at 12.5 µM. Huh7 miR-122 Renilla luciferase sensor, 48 h; neutral wells = 0, positive control = 100;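 active = mean replicate activation score at least 90 and every replicate individually at or above 90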;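 also: higher luciferase means less miR-122 activity so hits act as miR-122 inhibitors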
ERAP1 inh: human ERAP1 aminopeptidase inhibitors, primary screen, biochemical, single point, plate reader | AID 652197, 2013 | recombinant ERAP1, Leu-AMC fluorescence, 60 min | inhibition, % at 10.7 µM | actives 0.15% (n = 340,000);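 active = mean replicate inhibition of at least 30%, or all replicates individually reaching that 30% level; inactive = mean below 30% and not every replicate reaching it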;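 also: 0% = neutral control wells and 100% = L-leucinethiol positive control wells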
E-sel inducer: E-selectin induction in HUVECs, primary screen, imaging, HUVEC, immunofluorescence imaging, single point; normalized: neutral wells 0, TNF-alpha wells 100; AID 686992, 2013; P16581; actives 0.37% (n = 260,000); activation, % at 7.58 µM;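 active = mean E-selectin-positive cell signal at least 10% of the positive control, reached in at least 60% of replicates, without over 20% cell loss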
Target sequence (P16581 whole entry, looked up): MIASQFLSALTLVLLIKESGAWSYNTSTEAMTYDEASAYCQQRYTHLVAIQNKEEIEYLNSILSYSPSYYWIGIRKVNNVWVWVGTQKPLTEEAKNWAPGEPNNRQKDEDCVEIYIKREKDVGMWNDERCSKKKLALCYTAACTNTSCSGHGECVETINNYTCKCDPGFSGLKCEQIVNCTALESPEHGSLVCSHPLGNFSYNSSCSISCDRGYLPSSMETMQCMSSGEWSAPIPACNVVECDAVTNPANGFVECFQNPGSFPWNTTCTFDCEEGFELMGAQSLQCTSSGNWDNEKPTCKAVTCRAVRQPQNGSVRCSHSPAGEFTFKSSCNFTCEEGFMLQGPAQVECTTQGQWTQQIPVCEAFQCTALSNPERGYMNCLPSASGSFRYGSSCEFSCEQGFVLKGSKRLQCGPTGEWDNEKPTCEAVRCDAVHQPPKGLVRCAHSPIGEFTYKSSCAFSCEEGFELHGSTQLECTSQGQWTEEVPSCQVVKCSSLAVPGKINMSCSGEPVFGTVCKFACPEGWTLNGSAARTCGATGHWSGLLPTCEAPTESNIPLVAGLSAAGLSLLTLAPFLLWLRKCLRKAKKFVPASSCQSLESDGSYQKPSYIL
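Read-out basis: % PE-positive cells; Test system: HUVEC primary endothelial cells; Technique: immunofluorescence imaging; Dosing: single-point compound dose.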
Numbers without * were called inactive; ? = inconclusive; nt = not tested or not shown; [ ] = dose if it differs, or a comment. Compounds with a hit are over-represented: about 2.6% of the library has one in this group of screens.

SMILES	INS-1E GSIS act	DENV2 CPE rescue	F508del corr	miR122 inh	ERAP1 inh	E-sel inducer
C[C@H]1CC=CCCNC(=O)[C@H](C)N(C)C(=O)c2ccccc2O1 (mixture of isomers)	-1	nt	nt	nt	nt	nt
N#C/C(=C\c1c(N2CCCCCC2)nc2ccccn2c1=O)C(N)=O	40*	4	2	nt	-21	0
CC(C)(C)c1ccc(NC(=O)N2CCCN(c3ccc([N+](=O)[O-])cn3)CC2)cc1	-1	0	-1	15	nt	76*
C[C@H](O)C#Cc1cnc2c(c1)C(=O)N([C@@H](C)CO)C[C@H](C)[C@@H](CN(C)CC1CCCC1)O2	4	-7	1	-5[16.7 µM]	-8	0
Cc1ccc(C(=O)NC2CCCCCCC2)cc1S(=O)(=O)N1CCOCC1	1	-4	-1	nt	-1	0
COc1ccc(-c2sc3cc4c(cc3c2C#Cc2cncn2C)OCO4)cc1	15	34*	4	9	1	0
C[C@H](CO)N1C[C@H](C)[C@H](CN(C)S(=O)(=O)c2cccs2)OCCCC[C@H](C)Oc2ccc(NC(=O)C3CCCCC3)cc2C1=O	-9	2	1	3[16.7 µM]	1	1
COc1ccc(CNC(=O)C(C)N2C(=O)NC3(CCCCCCC3)C2=O)cc1 (stereo not drawn)	19	87*	5	nt	-3	0
COc1cccc(C(=O)N2C[C@H]3[C@@H](c4ccccc42)[C@@H](CO)N3C(=O)c2ccc(F)cc2)c1	9	11	0	229*[16.7 µM]	1	0
CC(=O)Nc1cccc(C(=O)OCC(=O)Nc2ccc(Cl)cn2)c1	-16	56*	-2	2	4	-1
CCOC(=O)SC1=N/C(=C\c2ccc(N(C)C)cc2)C(=O)S1	3	-4	4	2	5	nt
Cc1csc2sc(-c3ccnc(SCC(=O)NCc4ccccc4)n3)c(C)c12	-3	-1	16*	4	6	1
Cc1cccc(C)c1NC(=O)CN(C)C(=O)COc1cccc2c1OC(C)(C)C2	1	0	1	-5	4	1
CCC(C)NC(=O)c1cn(-c2cccc(OC)c2)c(=O)c2ccccc12 (stereo not drawn)	2	6	nt	1	2	1
Cc1ccc(NS(=O)(=O)c2csc(C(N)=O)c2)cc1C	1	18	-2	99*	1	nt
O=S(=O)(N[C@H]1CC[C@@H](CCn2cc(-c3ccccc3F)nn2)O[C@@H]1CO)c1ccc(F)cc1	-2	0	-2	nt	6	2
CCCCn1c(-c2ccsc2)nc2c1c(=O)[nH]c(=O)n2CCC	nt	nt	nt	4	nt	nt
OCC1OCOC2C(CO)OCOC12 (stereo not drawn)	nt	123*	-1	-1	-1	nt
O=C(Nc1ccc([N+](=O)[O-])cc1)N1CCc2ccccc2C1	-3	23*	1	19	0	nt
CCOc1cc(C)c(S(=O)(=O)Nc2ccc3cn[nH]c3c2)cc1C	nt	nt	nt	124*	nt	nt
COc1ccc2c3c([nH]c2c1)[C@@H](CO)N(C(=O)NC1CCCC1)CC31CN(S(C)(=O)=O)C1	-4	-6	3	nt	-7	0
CCN1C(=O)[C@H]2[C@@H](c3ccc(-c4ccc(Cl)c(Cl)c4)cc3)N[C@@](C)(C(=O)OC)[C@H]2C1=O	-12	?	8.2*	-2	-3	0
C[C@@H]1CN([C@H](C)CO)S(=O)(=O)c2ccc(C#Cc3ccccc3)cc2O[C@H]1CN(C)C(=O)CN(C)C	21	24*	-4	-7[16.7 µM]	0	0
C[C@@H]1CCCCO[C@H](CN(C)S(C)(=O)=O)[C@@H](C)CN([C@H](C)CO)C(=O)c2cc(NC(=O)Nc3ccc(F)cc3)ccc2O1	nt	-9	1	nt	0	nt
C[C@H]1CN([C@@H](C)CO)C(=O)c2cc(Br)cnc2O[C@@H]1CN(C)C(=O)NC1CCCC1	14	13	2	7[16.7 µM]	-1	1
SMILES	INS-1E GSIS act	DENV2 CPE rescue	F508del corr	miR122 inh	ERAP1 inh	E-sel inducer
Fc1ccc(-c2csc3nnc(SCc4cccnc4)n23)cc1	56*	-3	2	-7	-5	nt
CCSc1nnc(NC(=O)c2csc3c2CCCC3)s1	119*	nt	nt	-11	nt	nt
COc1ccc2ccccc2c1-c1sc(Nc2ccccc2)n[n+]1-c1ccc(F)cc1	-47	52*	-1	-16	5	nt
O=C(C[C@H]1C[C@H]2c3cc(NC(=O)Nc4ccccc4)ccc3O[C@H]2[C@H](CO)O1)NCc1ccncc1	21	62*	-3	1[16.7 µM]	1	0
Cc1ccc(S(=O)(=O)N2CCCCC2)cc1NC(=O)c1cc2ccccc2o1	-10	7	4	5	5	0
CN1/C(=C/c2cccc[n+]2CCO)Sc2ccccc21	10	?	1	nt	13	0
COc1cccc(S(=O)(=O)N[C@H]2CC[C@@H](CCn3cc(-c4ccc(F)cc4)nn3)O[C@H]2CO)c1	-8	-1	-1	nt	1	0
O=C(COC(=O)c1ccc(-n2cnnn2)cc1)c1ccc(Br)cc1	10	-4	0	-10	3	27*
COc1ccc2c3c(n(C)c2c1)[C@@H](CO)N(Cc1ccncc1)CC31CCN(C(=O)C2CC2)CC1	-10	nt	nt	nt	nt	nt
Cc1ccc(S(=O)(=O)N(C)C[C@@H]2Oc3ccc(NC(=O)CCCN(C)C)cc3C(=O)N([C@H](C)CO)C[C@@H]2C)cc1	-5	3	1	4[16.7 µM]	-3	-10
CC(=O)NCCNc1nc(NCc2cccs2)nc2ccsc12	93	71*	0	-7	-3	0
Cc1ccc(S(=O)(=O)N2CCOCC2)cc1NC(=O)CSc1n[nH]c(N)n1	-2	1	18*	nt	-3	6
O=S(=O)(NCCOCC(F)(F)C(F)F)c1ccc2oc3ccccc3c2c1	nt	nt	nt	107*	nt	nt
OC(c1ccccc1)(c1ccccc1)C1CCN(CCCOc2ccc(C(F)(F)F)cc2)CC1	654*	?	-2	nt	-1	0
Cc1noc(C)c1NC(=O)N(C)C[C@@H]1Oc2ncc(C#CCN(C)C)cc2C(=O)N([C@@H](C)CO)C[C@@H]1C	1	25*	-1	-7[16.7 µM]	1	0
Cc1cc(C)c(C)c(S(=O)(=O)NCc2cccnc2)c1C	37	-4	0	72	-3	nt

From PubChem
